S100A4 MyoIIA: inhibitors of human S100A4 binding to myosin IIA peptide. P26447. S100A4/TAMRA-MyoIIA peptide fluorescence polarization. inhibition, % at 10.7 µM. 360,000 tested, 0.14% active;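 active = mean inhibition of at least 70% across replicates, with every replicate also reaching that level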
Target sequence (P26447 whole entry, looked up): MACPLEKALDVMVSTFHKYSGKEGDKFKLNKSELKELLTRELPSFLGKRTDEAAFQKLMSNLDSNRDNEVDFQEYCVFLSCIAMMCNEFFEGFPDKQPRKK
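Test system: S100A4 monomer protein. Medium: HEPES buffer with Ca2+, pH 7.2. Reagent: fluorescent myosin IIA peptide, 5 nM. Compound dosing: single-point compound testing. Timing: 5 min between mix addition and reading. Benchmarks: DMSO neutral and TFP positive wells.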
CAL PDZ FP-1: human CAL PDZ-peptide interaction inhibition; Q9HD26; purified CAL PDZ, TMR-peptide fluorescence polarization, 1 h; inhibition, % at 20 µM; 330,000 tested, 0.02% active; AID 504414;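 active = highest replicate inhibition of at least 40%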;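 also: plate controls were DMSO neutral control wells for no effect and unlabeled competitor peptide control wells for full effect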
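Control set: unlabelled peptide and DMSO controls / Material: purified CerCALP PDZ construct / Timing: 1 h incubation at room temperature before polarization reading / Doses: 20 µM, one dose / Detection: fluorescence polarization (mP)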
CAL PDZ FP-2: blocks peptide binding to the human CAL PDZ domain; Q9HD26; purified CAL PDZ, TMR-peptide fluorescence polarization, 1 h; inhibition, % at 24.9 µM; 300,000 tested, 0.92% active; AID 602252;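 active = mean inhibition of at least 30% with at least half of replicates also reaching 30%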;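 also: 0% = DMSO neutral control and 100% = excess unlabeled competitor peptide PRC23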
dFosB act-1: activators of mouse delta FosB homodimer; activation, % at 25 µM; P13346; purified delta FosB, TAMRA-CDK5 oligo fluorescence polarization; percent of positive-control signal above neutral wells; 340,000 tested, 0.99% active;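 active = mean activation above about 17%, with every replicate also reaching it, limit read from the data, passing the limit was not always enough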
Target sequence (P13346 whole entry, looked up): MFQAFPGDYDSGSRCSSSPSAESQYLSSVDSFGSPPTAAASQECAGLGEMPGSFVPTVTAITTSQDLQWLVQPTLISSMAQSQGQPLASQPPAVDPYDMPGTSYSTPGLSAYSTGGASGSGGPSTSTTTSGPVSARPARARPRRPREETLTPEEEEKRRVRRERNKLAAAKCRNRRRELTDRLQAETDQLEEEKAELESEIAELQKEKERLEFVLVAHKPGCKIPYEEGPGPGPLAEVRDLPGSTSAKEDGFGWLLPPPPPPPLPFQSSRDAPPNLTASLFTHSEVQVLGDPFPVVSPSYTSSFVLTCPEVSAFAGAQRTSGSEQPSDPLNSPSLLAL
Statin myotox sup: suppressors of simvastatin-induced myotoxicity in C2C12 myotubes. ATP luminescence, 48 h; scaled: DMSO 0, geranylgeraniol control 100. rescue of ATP level, % at 7.49 µM. 330,000 tested, 0.78% active. AID 602340;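 active = mean ATP rescue above about 67%, or every replicate alone reaching that limit, limit read from the data, passing the limit was not always enough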;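 also: myotubes were challenged with 10 µM simvastatin during compound exposure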
CDK5 p35 inh: CDK5/p35 (human) kinase inhibition. Recombinant CDK5/p35, ADP-Glo luminescence, 60 min. inhibition, % at 10 µM. 330,000 tested, 0.01% active. AID 488839;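 active = highest replicate inhibition of at least 50% and at least 75% of replicates reaching 50%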;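 also: plate controls were DMSO neutral control for no effect and GW8510 at 10 µM for full effect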
dFosB act-2: enhances mouse delta FosB homodimer binding to DNA; 2,400 tested, under 10 active; shares compounds with dFosB act-1; AID 588690; activation, % at 24.9 µM; purified delta FosB, TAMRA-CDK5 oligo fluorescence polarization; normalised: neutral wells 0, positive control 100;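 active = highest replicate activation at or above 34% and every replicate reaching that threshold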;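 also: higher polarization means more probe DNA bound by delta FosB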
* marks the source's active call; other numbers are inactive results; . = not tested or not shown. A selection: hits, their analogues and other compounds. The true share with any hit is near 2%.

SMILES	S100A4 MyoIIA	CAL PDZ FP-1	CAL PDZ FP-2	dFosB act-1	Statin myotox sup	CDK5 p35 inh	dFosB act-2
COc1ccc(CNC(=O)[C@H](C)NC(=O)C2CCN(S(=O)(=O)c3ccc(C)cc3)CC2)cc1	.	-1	.	3	2	-5	.
Cc1c(C(=O)OCC(=O)Nc2ccc(S(N)(=O)=O)cc2)oc2c1ccc1ccccc12	-2	0	4	29*	3	1	2
COc1ccc(S(=O)(=O)Nc2cccc3c2O[C@@H](CN(C)Cc2ccc4c(c2)OCO4)[C@H](C)CN([C@@H](C)CO)C3=O)cc1	7	.	.	.	46	.	.
O=C1c2c(Cl)c(Cl)c(Cl)c(Cl)c2C(=O)N1c1nccs1	2	0	0	1	1	-1	.
CC(=O)c1ccc(OCc2cc(C(=O)N3CCN(c4ccccc4)CC3C)no2)cc1 (stereo not given)	-6	0	6	-8	31	1	.
Cc1cccc(C)c1NC(=O)COC(=O)c1cc(=O)[nH]c2ccccc12	6	0	-1	42*	-10	0	3
COc1cc(NC(=O)CCCn2c(=S)[nH]c3ccccc3c2=O)cc(OC)c1OC	9	-1	0	-11	2	0	.
Cc1cc(NC(=O)CSc2nc(N)c(NC(=O)c3ccc(F)c(F)c3)c(=O)[nH]2)no1	-2	-2	-2	57*	9	1	5
CO[C@@H]1CN(C)C(=O)c2cc(NS(C)(=O)=O)ccc2OC[C@@H](C)N(Cc2nccs2)C[C@@H]1C	3	.	.	.	-3	.	.
O=C(CSc1nc(C2CC2)nc2ccccc12)Nc1ccccc1Cl	-7	0	4	31*	4	0	2
C#CCOCC1CN(c2ccccc2)C(=O)O1 (stereo not given)	-8	.	.	.	.	.	.
COc1ccc(-n2nc(C(=O)NCC(=O)NC(C)C)c3ccccc3c2=O)cc1Cl	4	0	-2	-17	-24	2	.
O=C(Cn1c(=O)n(-c2ccc(F)cc2)c(=O)c2sccc21)NC1CCCCC1	8	0	0	31*	-12	1	5
CC(=O)c1cccc(NC(=O)c2ccc(S(=O)(=O)N3CC(C)OC(C)C3)cc2)c1 (stereo not given)	-15	0	-1	-1	0	-4	.
C=CCn1c(=O)c2ccc(C(=O)NCc3ccccc3)cc2n(Cc2cccc(Cl)c2)c1=O	-3	-1	.	42*	.	-1	0
CN1/C(=C/C=N/n2cnnc2)C(C)(C)c2ccccc21	.	1	6	20*	-8	0	0
CCS(=O)(=O)N1Cc2ccccc2CC1C(=O)N(C)Cc1ccc(OC)cc1OC (stereo not given)	-3	-3	-2	-16	16	-2	.
CC(=O)c1ccc(C(=O)Nc2ccc3c(c2)C(=O)NC3=O)cc1	-3	-2	.	32*	7	-1	0
Cc1c(-c2nc(N)nc(Nc3ccccc3)n2)oc2ccccc12	.	-2	-4	52*	.	0	-1
O=C1c2ccccc2C(=O)N1CCc1nc2ccccc2c(=O)n1CCCn1ccnc1	.	-1	-2	0	95*	-1	.
COc1ccccc1NS(=O)(=O)c1cccc(NC(=O)Nc2ccc(Cl)cc2)c1	-2	-6	-8	26*	.	0	1
O=C(CNC(=O)c1ccc(Br)o1)Nc1cccc(-c2cnc3ccccc3n2)c1	.	0	0	19*	6	0	6
CCC(=O)Nc1nnc(SCc2ccc(F)cc2)s1	.	0	.	3	.	0	.
O=C(Nc1nc2c(F)c(F)c(F)cc2s1)c1ccco1	5	0	-1	30*	2	0	2
Cc1ccc(-c2nnn(CC(=O)N(c3ccc(F)cc3)C(C(=O)NC3CCCC3)c3ccco3)n2)o1 (stereo not given)	6	.	-8	5	.	-1	.
SMILES	S100A4 MyoIIA	CAL PDZ FP-1	CAL PDZ FP-2	dFosB act-1	Statin myotox sup	CDK5 p35 inh	dFosB act-2
O=C(N[C@@H]1CC[C@H](CCNS(=O)(=O)Cc2ccccc2)O[C@@H]1CO)c1ccccc1F	-4	.	.	.	-7	.	.
O=C(Nc1cccnc1Cl)c1cc(-c2ccc(O)cc2)on1	0	0	-3	29*	5	-4	-25
COc1ccc(-c2ccc3c(N)c(C(=O)c4ccc(OC)c(OC)c4)sc3n2)cc1	.	.	-7	30*	.	0	9
COc1ccc([N+](=O)[O-])cc1Nc1ncnc2ccccc12	7	-1	0	38*	-4	2	2
COc1cc(C2C(C#N)=C(N)Oc3cc(C)n(CCc4ccccc4)c(=O)c32)cc2c1OCO2 (stereo not given)	.	.	-8	68*	.	0	0
Cc1ccc(NC(=O)Cn2nnc(C(=O)Nc3ccc(C)c(C)c3)c2N)cc1	.	-4	-2	120*	.	0	-6
CCOc1cccc2sc(N(CCCN(C)C)C(=O)c3ccc(S(=O)(=O)N(C)Cc4ccccc4)cc3)nc12	-2	-5	-1	24*	-6	0	1
CC(C)C[C@H]1CNC(=S)N1CC1CCCN1C[C@H](Cc1ccccc1)N1C[C@H](Cc2ccc(O)cc2)N(CC2CCCCCC2)C1=S (stereo not given in full)	0	0	-2	57*	3	-3	7
Clc1cccc(-c2ccnc3nc(-n4cccc4)nn23)c1	.	-1	.	37*	.	0	-2
CCN(CC)C(=O)c1[nH]cnc1C(=O)N[C@@H](CC(C)C)C(=O)OC(C)(C)C	-12	1	3	4	-4	1	.
c1coc(-c2nnc(SCc3cn4ccccc4n3)o2)c1	.	0	-3	7	32	-1	.
Cc1cccc(Nc2nc(N)c([N+](=O)[O-])c(NCc3ccco3)n2)c1	1	1	.	53*	8	0	5
CCNC(=S)NNC(=O)CCc1nc2cc(Cl)ccc2n(Cc2ccccc2)c1=O	5	-5	1	-6	18	2	.
O=C(CCN1C(=O)c2cccc3cccc(c23)C1=O)Nc1ccccc1	-4	-2	-2	27*	9	0	0
O=C(Nc1ccc(Cl)cc1Cl)NC1CCN(S(=O)(=O)c2ccc(F)cc2)CC1	-3	-2	-9	55*	.	0	1
O=C(O)c1cccc(S(=O)(=O)Nc2ccc(-c3ccccc3)cc2)c1	0	0	1	1	-5	3	.
CO[C@H]1CN(C)C(=O)c2ccc(NC(=O)c3ccccc3)cc2OC[C@H](C)N(C(=O)CN(C)C)C[C@H]1C	-11	.	.	.	5	.	.
Cc1nc2nc3c(c(=O)n2[nH]1)CCC3	.	0	-4	0	.	-1	.
Cn1c(SCC(=O)NCc2cccs2)nnc1-c1ccc(S(=O)(=O)N2CCCC2)cc1	.	0	0	-6	27	-1	.
CC(SC(C)C(=O)NN=Cc1cccc(F)c1)C(=O)NN=Cc1cccc(F)c1 (stereo not given)	-1	-1	.	28*	7	2	1

Screening results as filed in PubChem.
